IC50 data for 13 compounds are collected here from ChEMBL document CHEMBL3085625, “Synthesis, biological evaluation and molecular modeling studies of some novel thiazolidinediones with triazole ring” (Eur J Med Chem, 2013).

Test [1] has as its system MCF7. The test is described as follows: Cytotoxicity against human MCF7 cells after 24 hrs by MTT assay. The test is classed as functional, cell-based. Conditions: MCF7, 24 h. The gist of the method:
(§1)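 MTT read-out: viable-cell mitochondrial dehydrogenase reduces tetrazolium to formazan, which is dissolved in DMSO and read at 570 nm. IC50 reported in μg/ml. Doxorubicin serves as positive control.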

The nature of test [2]: Inhibition of alpha-glucosidase (unknown origin) using p-nitrophenyl-alpha-D-glucopyranoside as substrate assessed as p-nitrophenol formation incubated for 5 mins prior to substrate addition measured after 5 mins by spectrophotometry. The gist of the method: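 Test samples (5 mg/mL DMSO stock) in 100 mM phosphate buffer pH 6.8 preincubated 5 min with yeast α-glucosidase (0.76 U/mL) or crude rat intestinal enzyme (supernatant of sonicated acetone powder in saline, centrifuged). Then 5 mM p-nitrophenyl-α-D-glucopyranoside added; p-nitrophenol read at 405 nm after 5 min. Sample blanks without substrate; DMSO controls. Inhibition = (1−B/A)×100. Triplicate; IC50 by regression of mean inhibition.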

Test [3] in a line: Cytotoxicity against human IMR32 cells after 24 hrs by MTT assay. Conditions: IMR-32, 24 h. The test is classed as functional, cell-based. The gist of the method:
as §1

The subject of test [4] is HepG2. The test is described as follows: Cytotoxicity against human HepG2 cells after 24 hrs by MTT assay. The test is classed as functional, cell-based. The following applies: HepG2, 24 h. An outline of the steps:
as §1

Values after ≈ are worked out from the molar mass of the structure shown.

Turning to `O=C1S/C(=C\c2ccc3c(c2)OCO3)C(=O)N1Cc1cn(-c2ccc(Cl)c(F)c2)nn1`, the IC50 in test [1], in test [2], in test [3] and in test [4] was more than 100 µg/mL throughout.
On to `COc1ccc(C)cc1-n1cc(CN2C(=O)S/C(=C\c3ccc4c(c3)OCO4)C2=O)nn1`, for which the 50% inhibitory concentration (IC50) in test [1] is 34 µg/mL (≈ 75.5 µM); in test [2], more than 100 µg/mL; in test [3], 52.6 µg/mL (≈ 117 µM); in test [4], 45 µg/mL (≈ 99.9 µM).
For `O=C1S/C(=C\c2ccc3c(c2)OCO3)C(=O)N1Cc1cn(CCc2ccccc2)nn1`, the half-maximal inhibitory concentration (IC50) turned out to be 30 µg/mL (≈ 69 µM) in test [1], 0.3 µg/mL (≈ 0.69 µM) in test [2], 52.6 µg/mL (≈ 121 µM) in test [3] and 31 µg/mL (≈ 71.4 µM) in test [4].
The like results for `CCCCCCn1cc(CN2C(=O)S/C(=C\c3ccc4c(c3)OCO4)C2=O)nn1` were, in that order, 43 µg/mL (≈ 104 µM), more than 100 µg/mL, 77.6 µg/mL (≈ 187 µM) and 67 µg/mL (≈ 162 µM).
In the case of `O=C1S/C(=C\c2ccc3c(c2)OCO3)C(=O)N1Cc1cn(-c2ccc(F)cc2)nn1`, the IC50 was 96.2 µg/mL (≈ 227 µM) in test [1], more than 100 µg/mL in test [2], more than 100 µg/mL in test [3] and more than 100 µg/mL in test [4].
Take `O=C1S/C(=C\c2ccc3c(c2)OCO3)C(=O)N1Cc1cn(-c2ccc(Cl)cc2)nn1`: the IC50 is more than 100 µg/mL in test [1], 33.6 µg/mL (≈ 76.2 µM) in test [2], more than 100 µg/mL in test [3] and more than 100 µg/mL in test [4].
Regarding `O=C1S/C(=C\c2ccc3c(c2)OCO3)C(=O)N1Cc1cn(-c2ccccc2Cl)nn1`, the concentration for half-maximal inhibition (IC50) in test [1] was 87 µg/mL (≈ 197 µM); in test [2], 40 µg/mL (≈ 90.7 µM); in test [3], more than 100 µg/mL; in test [4], more than 100 µg/mL.
For `O=C1S/C(=C\c2ccc3c(c2)OCO3)C(=O)N1Cc1cn(-c2ccccc2[N+](=O)[O-])nn1`, the IC50 is more than 100 µg/mL in test [1], 0.1 µg/mL (≈ 0.222 µM) in test [2], more than 100 µg/mL in test [3] and more than 100 µg/mL in test [4].
As for `CC(C)c1ccc(-n2cc(CN3C(=O)S/C(=C\c4ccc5c(c4)OCO5)C3=O)nn2)cc1`, the concentration for half-maximal inhibition (IC50) in test [1] is 78 µg/mL (≈ 174 µM); in test [2], 0.3 µg/mL (≈ 0.669 µM); in test [3], 97.5 µg/mL (≈ 217 µM); in test [4], 66 µg/mL (≈ 147 µM).
The like results for `Cc1ccc(-n2cc(CN3C(=O)S/C(=C\c4ccc5c(c4)OCO5)C3=O)nn2)cc1` were, in that order, more than 100 µg/mL, 75.5 µg/mL (≈ 180 µM), more than 100 µg/mL and more than 100 µg/mL.
On the same counts, the results for `O=C1S/C(=C\c2ccc3c(c2)OCO3)C(=O)N1Cc1cn(-c2ccc(F)c(F)c2)nn1` are more than 100 µg/mL, more than 100 µg/mL, more than 100 µg/mL and more than 100 µg/mL.
Consider `C[C@H]1O[C@H](O[C@H]2[C@H](O)[C@@H](O)[C@@H](O[C@H]3[C@H](O)[C@@H](O)C(O)O[C@@H]3CO)O[C@@H]2CO)[C@H](O)[C@@H](O)[C@@H]1N[C@H]1C=C(CO)[C@@H](O)[C@H](O)[C@H]1O` (some centres not stated) [ACARBOSE], for which the IC50 in test [2] was 12.5 µg/mL (≈ 19.4 µM).
Take `COc1cccc2c1C(=O)c1c(O)c3c(c(O)c1C2=O)C[C@@](O)(C(=O)CO)C[C@@H]3O[C@H]1C[C@H](N)[C@H](O)[C@H](C)O1` [DOXORUBICIN]: the IC50 in test [3] came out at 0.8 µg/mL (≈ 1.47 µM); in test [4] it was 0.6 µg/mL (≈ 1.1 µM).
